Test results as given in ChEMBL document CHEMBL2176962, “Repositioning HIV-1 integrase inhibitors for cancer therapeutics: 1,6-naphthyridine-7-carboxamide as a promising scaffold with drug-like properties” (J Med Chem, 2012).

How the values were obtained:
[1] = tested on: MCF7; test: Cytotoxicity against human MCF7 cells incubated for 72 hrs by MTT assay; assay type: functional, cell-based; conditions: MCF7, 72 h
How it was run: (§1)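 Cells were kept in DMEM (MDA-MB-435, MCF7, LNCaP) or RPMI (HT29, HCT116) with 10% heat-inactivated FBS and 2 mM L-glutamine, subconfluent and in exponential growth. They were seeded, allowed to adhere overnight, then exposed continuously to compound (10 mM DMSO stock) for 72 h. MTT was added to 0.3 mg/mL final for 3–4 h at 37 °C, formazan was dissolved in DMSO, and absorbance was read at 570 nm. Runs were in triplicate; IC50 came from log concentration versus percent cell kill.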

[2] = tested on: SK-BR-3; test: Cytotoxicity against human SKBR3 cells incubated for 72 hrs by MTT assay; assay type: functional, cell-based; conditions: SK-BR-3, 72 h
[3] = tested on: HCT-116; test: Cytotoxicity against p53 expressing human HCT116 cells incubated for 72 hrs by MTT assay; assay type: functional, cell-based; conditions: HCT-116, 72 h; how it was run: as §1
[4] = tested on: HCT-116; test: Cytotoxicity against p53 deficient human HCT116 cells incubated for 72 hrs by MTT assay; assay type: functional, cell-based; conditions: HCT-116, 72 h; how it was run: as §1
[5] = tested on: MDA-MB-435; test: Cytotoxicity against human MDA-MB-435 cells incubated for 72 hrs by MTT assay; assay type: functional, cell-based; conditions: MDA-MB-435, 72 h; how it was run: as §1
[6] = Therapeutic index, ratio of CC50 for human C8166 cells to EC50 for HIV1 3B; assay type: cell-based; conditions: read-out: Ratio CC50/EC50
How it was run: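 Therapeutic index was calculated as the C8166 MTT CC50 divided by the HIV-1 IIIB syncytium-reduction EC50.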

[7] = Toxicity against human C8166 cells incubated for 72 hrs by MTT assay; assay type: cell-based
How it was run: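 C8166 cells were seeded with serial compound dilutions in triplicate and incubated at 37 °C, 5% CO2 for 72 h. MTT (5 mg/mL in PBS) was added for 4 h, and formazan was dissolved in 50% DMF-20% SDS. Absorbance was read at 595/630 nm. CC50 was taken from the dose-response curve.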

[8] = tested on: Human immunodeficiency virus 1; test: Antiviral activity against HIV1 3B infected in human C8166 cells assessed as reduction in virus-induced cytopathogenicity measured after 3 days by syncytium reduction assay; assay type: functional, organism-based; conditions: Human immunodeficiency virus 1, 3B, C8166, 72 h
How it was run: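 C8166 cells (4 × 10⁵ mL⁻¹), grown in RPMI-1640 with 10% heat-inactivated FCS and kept in log phase, infected with HIV-1 IIIB at MOI 0.06 in the presence of serial compound dilutions. AZT served as positive control. After 3 days, syncytia were counted by inverted microscope. EC50 was derived from percent inhibition of syncytium number relative to infected control.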

[9] = biological target: T1, Human immunodeficiency virus type 1 integrase (Human immunodeficiency virus 1, UniProt Q7ZJM1); test: Inhibition of HIV1 integrase strand transfer activity using [32P]-labeled linear oligonucleotide substrate
T1 sequence (Q7ZJM1 whole entry): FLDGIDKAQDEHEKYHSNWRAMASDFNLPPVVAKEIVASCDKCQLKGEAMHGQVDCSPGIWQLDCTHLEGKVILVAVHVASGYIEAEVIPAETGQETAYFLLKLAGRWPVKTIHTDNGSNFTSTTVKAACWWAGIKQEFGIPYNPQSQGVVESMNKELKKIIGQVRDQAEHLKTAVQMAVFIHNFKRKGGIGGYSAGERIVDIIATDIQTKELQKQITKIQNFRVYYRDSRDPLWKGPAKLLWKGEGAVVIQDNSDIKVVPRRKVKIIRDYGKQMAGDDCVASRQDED

[10] = biological target: T1, Human immunodeficiency virus type 1 integrase; test: Inhibition of HIV1 integrase 3'-processing activity using [32P]-labeled linear oligonucleotide substrate
[11] = biological target: Receptor tyrosine-protein kinase erbB-2 (Homo sapiens) (UniProt P04626); test: Inhibition of ErbB2 at 10 uM incubated for 60 mins using poly(Glu,Tyr)4:1 substrate and 10 uM ATP by ELISA
Chain of Receptor tyrosine-protein kinase erbB-2 (Homo sapiens) (P04626 whole entry): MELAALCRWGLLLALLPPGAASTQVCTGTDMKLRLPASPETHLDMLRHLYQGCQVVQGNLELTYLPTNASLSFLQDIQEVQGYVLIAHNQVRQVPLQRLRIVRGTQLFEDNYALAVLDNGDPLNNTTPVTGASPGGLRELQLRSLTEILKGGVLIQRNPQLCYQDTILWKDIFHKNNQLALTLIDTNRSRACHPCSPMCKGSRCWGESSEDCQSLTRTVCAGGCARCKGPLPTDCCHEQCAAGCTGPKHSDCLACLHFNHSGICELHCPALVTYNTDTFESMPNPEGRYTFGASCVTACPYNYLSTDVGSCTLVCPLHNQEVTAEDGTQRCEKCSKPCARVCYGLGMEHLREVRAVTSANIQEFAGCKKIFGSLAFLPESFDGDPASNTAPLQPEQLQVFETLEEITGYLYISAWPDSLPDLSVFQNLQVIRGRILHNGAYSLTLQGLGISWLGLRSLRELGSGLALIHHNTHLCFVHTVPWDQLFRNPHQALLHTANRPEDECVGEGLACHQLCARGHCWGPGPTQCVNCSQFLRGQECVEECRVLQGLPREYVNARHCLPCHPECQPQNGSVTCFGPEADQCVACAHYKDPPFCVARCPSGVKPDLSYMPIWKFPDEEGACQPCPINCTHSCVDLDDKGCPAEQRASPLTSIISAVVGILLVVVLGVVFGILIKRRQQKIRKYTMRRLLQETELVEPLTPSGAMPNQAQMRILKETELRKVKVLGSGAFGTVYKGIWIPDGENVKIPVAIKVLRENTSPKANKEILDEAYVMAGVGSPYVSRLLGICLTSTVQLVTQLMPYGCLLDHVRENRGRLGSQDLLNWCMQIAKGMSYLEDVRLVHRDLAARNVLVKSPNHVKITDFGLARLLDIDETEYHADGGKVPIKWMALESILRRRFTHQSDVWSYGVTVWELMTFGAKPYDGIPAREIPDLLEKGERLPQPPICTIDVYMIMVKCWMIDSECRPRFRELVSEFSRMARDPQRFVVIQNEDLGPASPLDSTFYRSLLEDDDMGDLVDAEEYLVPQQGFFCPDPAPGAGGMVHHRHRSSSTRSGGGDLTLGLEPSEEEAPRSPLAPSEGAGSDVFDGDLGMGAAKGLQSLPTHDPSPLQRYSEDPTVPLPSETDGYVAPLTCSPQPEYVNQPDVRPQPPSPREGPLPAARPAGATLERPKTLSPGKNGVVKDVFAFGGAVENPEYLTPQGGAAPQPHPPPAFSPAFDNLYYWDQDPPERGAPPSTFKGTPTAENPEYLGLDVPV
How it was run: (§2)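 ELISA with Poly(Glu,Tyr)4:1 (20 μg/mL) precoated as substrate and 10 μM ATP, in 50 mM HEPES pH 7.4, 20 mM MgCl2, 0.1 mM MnCl2, 0.2 mM Na3VO4, 1 mM DTT. Compound was tested at 10 μM, in duplicate. Kinase reaction ran 60 min at 37 °C. Phosphotyrosine was detected with PY99 and HRP anti-mouse IgG, developed with o-phenylenediamine/H2O2, stopped with H2SO4 and read at 492 nm. Inhibition = [1 − A492 treated/A492 control] × 100%. References: lapatinib (ErbB2) and PP2 (Src), each at 10 μM.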

[12] = biological target: Proto-oncogene tyrosine-protein kinase Src (Homo sapiens) (UniProt P12931); test: Inhibition of SRC at 10 uM incubated for 60 mins using poly(Glu,Tyr)4:1 substrate and 10 uM ATP by ELISA; how it was run: as §2
Chain of Proto-oncogene tyrosine-protein kinase Src (Homo sapiens) (P12931 2-536 limits assumed): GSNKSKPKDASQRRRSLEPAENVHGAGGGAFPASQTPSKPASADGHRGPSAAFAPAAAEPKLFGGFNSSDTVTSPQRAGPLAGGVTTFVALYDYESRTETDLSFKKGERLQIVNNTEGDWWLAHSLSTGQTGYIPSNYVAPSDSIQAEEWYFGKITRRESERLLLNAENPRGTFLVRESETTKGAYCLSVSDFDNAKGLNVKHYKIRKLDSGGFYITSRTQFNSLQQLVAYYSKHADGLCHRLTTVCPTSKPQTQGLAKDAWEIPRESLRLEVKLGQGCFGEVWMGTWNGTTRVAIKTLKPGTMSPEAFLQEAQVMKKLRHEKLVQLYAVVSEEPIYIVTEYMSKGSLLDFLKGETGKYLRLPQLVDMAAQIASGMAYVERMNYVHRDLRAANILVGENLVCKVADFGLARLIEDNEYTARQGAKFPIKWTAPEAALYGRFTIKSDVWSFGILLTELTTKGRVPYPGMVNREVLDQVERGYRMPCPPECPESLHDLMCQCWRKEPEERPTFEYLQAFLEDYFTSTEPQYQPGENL

[13] = tested on: HEY; test: Cytotoxicity against human HEY cells incubated for 72 hrs by MTT assay; assay type: functional, cell-based
[14] = tested on: LNCaP; test: Cytotoxicity against human LNCAP cells incubated for 72 hrs by MTT assay; assay type: functional, cell-based; how it was run: as §1
[15] = tested on: HT-29; test: Cytotoxicity against human HT-29 cells incubated for 72 hrs by MTT assay; assay type: functional, cell-based; conditions: HT-29, 72 h; how it was run: as §1

Row | Compound | IC50 [9] [µM] | IC50 [10] [µM] | IC50 [1] [µM] | IC50 [2] [µM] | IC50 [3] [µM] | IC50 [4] [µM] | IC50 [5] [µM] | IC50 [13] [µM] | other results
1 | N[C@H]1CC[C@H](Nc2c(C(=O)NCc3ccc(F)cc3)nc(N3CCCCC3)c3cccnc23)CC1 |  |  | 5 | > 10 | 8 | 8.5 | 5 |  | 
2 | C[C@@H](CO)Nc1nc(C(=O)NCc2ccc(F)cc2)c(O)c2ncccc12 | 0.3 | 7.8 |  |  |  |  | > 20 |  | selectivity ratio [6]: 4650; CC50 at 72 h [7]: 107 µM; EC50 [8]: 0.023 µM
3 | CS(=O)(=O)CCNCc1ccc(-c2ccc3ncnc(Nc4ccc(OCc5cccc(F)c5)c(Cl)c4)c3c2)o1 |  |  |  |  |  |  |  |  | inhibition [11]: 92%
4 | N[C@H]1CC[C@H](NC(=O)c2nc(Br)c3cccnc3c2NCc2ccc(F)cc2)CC1 |  |  |  | 2.8 | 6.4 |  | 6.6 | 7.1 | inhibition [12]: 0%; inhibition [11]: 3%
5 | CS(=O)(=O)Oc1c(C(=O)NCc2ccc(F)cc2)nc(Br)c2cccnc12 | 13 | > 111 |  |  | > 20 | > 20 | > 20 |  | selectivity ratio [6]: 4; CC50 at 72 h [7]: 48 µM; EC50 [8]: 11.8 µM
6 | C[C@H](CO)Nc1nc(C(=O)NCc2ccc(F)cc2)c(O)c2ncccc12 | 0.2 | 6.9 |  |  |  |  | > 20 |  | selectivity ratio [6]: 1330; CC50 at 72 h [7]: 69 µM; EC50 [8]: 0.052 µM
7 | N[C@H]1CC[C@H](Nc2c(C(=O)NCc3ccc4c(c3)OCO4)nc(Br)c3cccnc23)CC1 |  |  |  | 6 | 7 |  | 7 | 4 | inhibition [11]: 0%
8 | N[C@H]1CC[C@H](Nc2c(C(=O)NCc3ccc(Oc4ccccc4)cc3)nc(Br)c3cccnc23)CC1 |  |  | 7.9 |  |  |  | 4 | 9 | 
9 | CC(C)(C)OC(=O)N1CCC(Nc2c(C(=O)NCc3ccc(F)cc3)nc(Br)c3cccnc23)CC1 |  |  | > 10 | 1 | > 10 | 9 | 20 |  | IC50 [14]: > 10 µM; IC50 [15]: > 10 µM
10 | CN(C)c1ccc(CNC(=O)c2nc(Br)c3cccnc3c2N[C@H]2CC[C@H](N)CC2)cc1 |  |  | 5 |  |  |  | 4 | 5.3 | 
11 | COC(=O)c1nc(Br)c2cccnc2c1N[C@H]1CC[C@H](N)CC1 |  |  | > 20 |  |  |  | > 20 | > 20 | 
12 | N[C@H]1CC[C@H](Nc2c(C(=O)NCc3ccccn3)nc(Br)c3cccnc23)CC1 |  |  | 15 |  |  |  | 4 | > 20 | 
13 | C[C@H](NC(=O)c1nc(Br)c2cccnc2c1N[C@H]1CC[C@H](N)CC1)c1ccc(F)cc1 |  |  |  | 9 | > 10 |  | > 10 | > 10 | 
14 | O=C(NCCCNc1c(C(=O)NCc2ccc(F)cc2)nc(Br)c2cccnc12)c1ccccc1 |  |  | 2 | 1 | > 10 | > 10 | > 20 |  | IC50 [14]: > 10 µM; IC50 [15]: > 10 µM
15 | N[C@H]1CC[C@H](Nc2c(C(=O)NCc3cccc(C(F)(F)F)c3)nc(Br)c3cccnc23)CC1 |  |  | 15 |  |  |  | 4.2 | 12 | 
16 | N[C@H]1CC[C@H](Nc2c(C(=O)NC3CCCCC3)nc(Br)c3cccnc23)CC1 |  |  | 5.2 | 4.2 | > 10 |  | > 10 | 5.2 | 
17 | CNCCCNc1c(C(=O)NCc2ccc(F)cc2)nc(Br)c2cccnc12 |  |  | > 10 | 1 | 9 | > 10 | 11 |  | IC50 [14]: 8 µM; IC50 [15]: > 10 µM
18 | COC(=O)CNc1c(C(=O)NCc2ccc(F)cc2)nc(Br)c2cccnc12 |  |  | > 10 | 1 | > 10 | > 10 | 10 |  | IC50 [14]: 5 µM; IC50 [15]: > 10 µM
19 | CC(C)(C)OC(=O)N1CCN(c2c(C(=O)NCc3ccc(F)cc3)nc(Br)c3cccnc23)CC1 |  |  | > 10 | 3 | > 10 | > 10 | 10 |  | IC50 [14]: > 10 µM; IC50 [15]: > 10 µM
20 | O=C(NCc1ccc(F)cc1)c1nc(Br)c2cccnc2c1NCCCNc1c(C(=O)NCc2ccc(F)cc2)nc(Br)c2cccnc12 | > 100 | > 100 |  |  | > 20 | > 20 | > 20 |  | 
21 | COc1cccc(CNC(=O)c2nc(Br)c3cccnc3c2N[C@H]2CC[C@H](N)CC2)c1 |  |  |  | 6 | 6 |  | 7 | 7 | inhibition [11]: 0%
22 | N[C@H]1CC[C@H](Nc2c(C(=O)NCCc3ccccc3)nc(Br)c3cccnc23)CC1 |  |  |  | 7 | 8.8 |  | 8 | 6 | inhibition [11]: 0%
23 | N[C@H]1CC[C@H](Nc2c(C(=O)NCc3cccs3)nc(Br)c3cccnc23)CC1 |  |  | 7.3 |  |  |  | 4.1 | 11 | 
24 | N[C@H]1CC[C@H](Nc2c(C(=O)NCc3ccc(F)cc3)nc(N3CCCCS3(=O)=O)c3cccnc23)CC1 |  |  | 13 | 8.5 | > 10 | > 10 | 5 |  | IC50 [14]: 8 µM; IC50 [15]: > 10 µM
25 | N[C@H]1CC[C@H](Nc2c(C(=O)NCc3ccco3)nc(Br)c3cccnc23)CC1 |  |  |  | 10 | > 10 |  | > 10 | > 10 | 
26 | N[C@H]1CC[C@H](Nc2c(C(=O)NCc3ccccc3)nc(Br)c3cccnc23)CC1 |  |  |  | 8 | 7 |  | 7 | 8 | inhibition [11]: 0%
27 | Nc1cccc(Nc2c(C(=O)NCc3ccc(F)cc3)nc(Br)c3cccnc23)c1 |  |  | 8 | > 10 | > 10 | > 10 | 8 |  | IC50 [14]: 8 µM; IC50 [15]: > 10 µM
28 | N[C@H]1CC[C@H](Nc2c(C(=O)Nc3ccccc3)nc(Br)c3cccnc23)CC1 |  |  |  | 2 | 2 |  | 1 | 1 | inhibition [11]: 0%
29 | O=C(NCc1ccc(F)cc1)c1nc(NCCO)c2cccnc2c1O | 0.3 | 9.5 |  |  |  |  | > 20 |  | selectivity ratio [6]: 3140; CC50 at 72 h [7]: 91 µM; EC50 [8]: 0.029 µM
30 | CC(C)(C)n1nc(-c2ccc(Cl)cc2)c2c(N)ncnc21 |  |  |  |  |  |  |  |  | inhibition [12]: 94%

Now from value to molecule, other results behind:

Row | IC50 [9] [µM] | IC50 [10] [µM] | Compound | IC50 [1] [µM] | IC50 [2] [µM] | IC50 [3] [µM] | IC50 [4] [µM] | IC50 [5] [µM] | IC50 [13] [µM] | other results
31 | > 111 | > 111 | C[C@@H](Nc1c(C(=O)NCc2ccc(F)cc2)nc(Br)c2cccnc12)c1ccccc1 |  |  | > 20 | > 20 | > 20 |  | 
32 | > 111 | > 111 | C[C@H](Nc1c(C(=O)NCc2ccc(F)cc2)nc(Br)c2cccnc12)c1ccccc1 |  |  | > 20 | > 20 | > 20 |  | 
33 | > 100 | > 100 | CNc1c(C(=O)NCc2ccc(F)cc2)nc(Br)c2cccnc12 |  |  | > 20 | > 20 | > 20 |  | 
34 | > 100 | > 100 | NCCNc1c(C(=O)NCc2ccc(F)cc2)nc(Br)c2cccnc12 | 6 |  | > 20 | > 20 | 12 |  | 
35 | > 100 | > 100 | O=C(NCc1ccc(F)cc1)c1nc(Br)c2cccnc2c1NCc1ccccc1 |  |  | > 20 | > 20 | > 20 |  | 
36 | > 100 | > 100 | O=C(NCc1ccc(F)cc1)c1nc(Br)c2cccnc2c1NCc1ccc(F)cc1 |  |  | > 20 | > 20 | > 20 |  | 
